Reference: ChEMBL document CHEMBL3877315, “Synthesis, biological evaluation and molecular docking analysis of 2-phenyl-benzofuran-3-carboxamide derivatives as potential inhibitors of Staphylococcus aureus Sortase A” (Bioorg Med Chem, 2017)

Assay: Inhibition of Staphylococcus aureus Sortase A delta 59 mutant using Abz-LPATG-Dnp as substrate preincubated for 1 hr followed by substrate addition measured after 30 mins by HPLC method
How it was run: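 His6-tagged SrtA59 expressed from pET28 in E. coli, IPTG-induced, Ni-NTA purified. Enzyme 5 µM was pre-incubated with inhibitor in DMSO (final 12.5~200 µM) for 1 h at 37 °C in 50 mM Tris-HCl pH 7.5, 150 mM NaCl, 5 mM CaCl₂, 0.05% Tween 20. Abz-LPATG-Dnp added at 10 µM final; stopped with HCl. G-Dnp peak area read at 355 nm by reverse-phase HPLC and compared with no-inhibitor control. IC50 taken at 50% decrease; three repeats.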

Compound	IC50
CC(C)CNC(=O)c1c(-c2ccc(COC(=O)c3ccc([N+](=O)[O-])c(O)c3)cc2)oc2ccccc12	60.6 µM
COc1cc(OC)cc(C(=O)OCc2ccc(-c3oc4ccccc4c3C(=O)NCC(C)C)cc2)c1	62 µM
CC(C)CNC(=O)c1c(-c2ccc(COC(=O)/C=C/c3ccc(O)cc3)cc2)oc2ccccc12	158 µM
CC(C)CNC(=O)c1c(-c2ccc(COC(=O)c3cccc(O)c3)cc2)oc2ccccc12	50.6 µM
CC(C)CNC(=O)c1c(-c2ccc(COC(=O)c3ccc(F)cc3)cc2)oc2ccccc12	> 200 µM
CC(C)CNC(=O)c1c(-c2ccc(COc3ccc(Cl)cc3)cc2)oc2ccccc12	> 200 µM
CC(C)CNC(=O)c1c(-c2ccc(COC(=O)c3ccc(N)cc3)cc2)oc2ccccc12	52.3 µM
CC(C)CNC(=O)c1c(-c2ccc(COC(=O)c3ccc(O)cc3O)cc2)oc2ccccc12	57 µM
CC(C)CNC(=O)c1c(-c2ccc(COC(=O)Cc3ccc(O)c(O)c3)cc2)oc2ccccc12	30.8 µM
CC(C)CNC(=O)c1c(-c2ccc(COC(=O)Cc3ccc([N+](=O)[O-])cc3)cc2)oc2ccccc12	> 200 µM
CC(C)CNC(=O)c1c(-c2ccc(COc3cccc(C=O)c3)cc2)oc2ccccc12	89 µM
COc1cc(C(=O)OCc2ccc(-c3oc4ccccc4c3C(=O)NCC(C)C)cc2)cc(OC)c1OC	55.2 µM
CC(C)CNC(=O)c1c(-c2ccc(COC(=O)c3ccc(O)c(O)c3)cc2)oc2ccccc12	39.6 µM
CC(=O)c1cccc(OCc2ccc(-c3oc4ccccc4c3C(=O)NCC(C)C)cc2)c1	148 µM
CC(C)CNC(=O)c1c(-c2ccc(COC(=O)Cc3ccc(C(F)(F)F)cc3)cc2)oc2ccccc12	> 200 µM
CC(C)CNC(=O)c1c(-c2ccc(COc3ccc(C#N)cc3)cc2)oc2ccccc12	97 µM
CC(C)CNC(=O)c1c(-c2ccc(COC(=O)c3ccc(S)cc3)cc2)oc2ccccc12	89.1 µM
CCCCNC(=O)c1c(-c2ccc(COC(=O)c3ccc(O)cc3)cc2)oc2ccccc12	186 µM
CC(C)CNC(=O)c1c(-c2ccc(COc3ccc(CO)cc3)cc2)oc2ccccc12	121 µM

Compound	IC50
CC(C)CNC(=O)c1c(-c2ccc(COC(=O)c3ccccc3[N+](=O)[O-])cc2)oc2ccccc12	> 200 µM
CCCCNC(=O)c1c(-c2ccc(COc3ccc(C(=O)OC)cc3)cc2)oc2ccccc12	> 200 µM
CC(C)CNC(=O)c1c(-c2ccc(COC(=O)Cc3ccc(O)cc3)cc2)oc2ccccc12	84 µM
CC(C)CNC(=O)c1c(-c2ccc(COC(=O)c3ccccc3O)cc2)oc2ccccc12	76.4 µM
CC(C)CNC(=O)c1c(-c2ccc(COC(=O)c3ccc(N(C)C)cc3)cc2)oc2ccccc12	> 200 µM
Cc1ccc(OCc2ccc(-c3oc4ccccc4c3C(=O)NCC(C)C)cc2)cc1	> 200 µM
CC(C)CNC(=O)c1c(-c2ccc(COc3ccc(S(C)(=O)=O)cc3)cc2)oc2ccccc12	132 µM
CC(C)CNC(=O)c1c(-c2ccc(COC(=O)Cc3ccccc3O)cc2)oc2ccccc12	89 µM
CC(C)CNC(=O)c1c(-c2ccc(COC(=O)c3ccc(O)cc3)cc2)oc2ccccc12	43 µM
CCCCNC(=O)c1c(-c2ccc(COC(=O)c3ccc(O)c(O)c3)cc2)oc2ccccc12	66 µM
CC(=O)Nc1ccc(OCc2ccc(-c3oc4ccccc4c3C(=O)NCC(C)C)cc2)cc1	171 µM
CC(C)CNC(=O)c1c(-c2ccc(COC(=O)c3ccccc3)cc2)oc2ccccc12	158 µM
CC(C)CNC(=O)c1c(-c2ccc(COC(=O)Cc3cccc(C(F)(F)F)c3)cc2)oc2ccccc12	> 200 µM
CC(=O)Nc1cccc(OCc2ccc(-c3oc4ccccc4c3C(=O)NCC(C)C)cc2)c1	148 µM
CCCCNC(=O)c1c(-c2ccc(COc3ccc(S(C)(=O)=O)cc3)cc2)oc2ccccc12	> 200 µM
CC(C)CNC(=O)c1c(-c2ccc(COc3cccc(O)c3)cc2)oc2ccccc12	86.4 µM
CC(C)CNC(=O)c1c(-c2ccc(COC(=O)Cc3cccc(O)c3)cc2)oc2ccccc12	76.3 µM
CC(C)CNC(=O)c1c(-c2ccc(COC(=O)c3cc(O)cc(O)c3)cc2)oc2ccccc12	34.5 µM
Para-Hydroxymercuribenzoic acid	130 µM
